FLuc inhib CS: Photinus pyralis luciferase inhibition counter-screen. P08659. ATPLite firefly luciferase biochemical luminescence, 10 min. inhibition, % at 10 µM. actives 1.5% (n = 200,000);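 active = inhibition above about 50% when tested at 10 µM, limit read from the data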
Target sequence (P08659 whole entry, looked up): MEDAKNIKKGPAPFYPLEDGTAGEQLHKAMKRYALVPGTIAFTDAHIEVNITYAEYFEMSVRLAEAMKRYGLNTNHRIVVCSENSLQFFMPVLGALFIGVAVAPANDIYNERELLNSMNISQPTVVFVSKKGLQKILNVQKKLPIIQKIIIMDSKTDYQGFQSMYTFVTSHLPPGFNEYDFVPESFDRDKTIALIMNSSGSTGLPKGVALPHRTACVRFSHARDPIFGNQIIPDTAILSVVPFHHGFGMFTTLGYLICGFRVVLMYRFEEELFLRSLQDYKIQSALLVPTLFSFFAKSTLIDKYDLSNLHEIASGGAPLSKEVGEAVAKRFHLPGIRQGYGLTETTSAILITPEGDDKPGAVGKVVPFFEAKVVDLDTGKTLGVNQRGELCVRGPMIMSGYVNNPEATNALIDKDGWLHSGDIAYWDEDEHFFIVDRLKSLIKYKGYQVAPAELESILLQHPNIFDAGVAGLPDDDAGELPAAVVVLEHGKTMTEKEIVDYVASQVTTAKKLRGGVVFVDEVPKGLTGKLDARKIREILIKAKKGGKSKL
C8 TRAIL sens: sensitizes caspase-8 expressing cells to TRAIL; AID 624354; actives 1% (n = 360,000); NB7+C8 cells + TRAIL, ATPlite viability luminescence; inhibition (viability loss, TRAIL sensitization), % at 10 µM;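 active = compounds causing at least 50% loss of cell viability in the single-dose screen, relative to plate controls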
NF-kB neuron act: NF-kB expression increase, human neuronal cells. NF-kB reporter expression; active compounds read high. actives 1.6% (n = 190,000). fold change at 12.5 µM; in the data active = fold change above about 3.3
PPC-1+TRAIL kill: PPC-1 cancer cell killing with TRAIL present. PPC-1 cells + TRAIL, ATPLite viability luminescence. AID 1443. actives 0.41% (n = 220,000). cell killing (% activity), % at 4 µM or 5 µM;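 active = cell killing above 50% in the first pass at 4 µM, then a duplicate retest at 5 µM averaging 50% or more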
FLuc stim CS: affects firefly luciferase, flagging false hits in luciferase stimulation screens | P08659 | ATPlite luciferase biochemical, luminescence, 10 min; 0 = ATP-free wells, 1 = DMSO control | activation factor at 10 µM | 200,000 tested, under 10 active | AID 1027;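 active = luciferase activation factor, scaled between plate controls, of at least 2 with compound at 10 µM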
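Material: luciferase plus luciferin reagent, cell-free. Medium: PBS buffer for ATP. Also added: ATP substrate, dispensed from a 10.24 µM working solution in PBS. Doses: test compounds dosed from 2 mM stocks in 100% DMSO. Incubation: 10 min post-reagent at room temperature. Technique: light output (luminescence). Read-out basis: luminescence gain marking luciferase activators.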
APP 5'UTR act: APP 5'UTR luciferase reporter activation; actives 1% (n = 190,000); activation, % at 2 µM; SH-SY5Y APP 5'UTR luciferase reporter, luminescence; zero percent = DMSO vehicle wells;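 active = activation above a set limit, based on mean plus 3 SD of controls, cut at about 140% in these data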
Hits are given with their value; 0 = inactive; - = not tested or not shown. The list is not random: actives were taken first. Their share in the collection is about 2.2%.

SMILES	FLuc inhib CS	C8 TRAIL sens	NF-kB neuron act	PPC-1+TRAIL kill	FLuc stim CS	APP 5'UTR act
COc1cccc(C(=O)Nc2nnc(SCC(=O)NC3CC3)s2)c1	-	0	-	-	-	-
Nc1nonc1-c1noc(COc2ccccc2Cl)n1	0	0	8.8	0	0	187
C[C@H](CO)N1C[C@H](C)[C@@H](CN(C)C(=O)NC2CCCCC2)Oc2c(NC(=O)Nc3ccc(C(F)(F)F)cc3)cccc2C1=O	-	0	-	-	-	-
Cc1cc(C(=O)CSc2cccc[n+]2[O-])c(C)n1-c1ccccc1	80	0	3.8	0	0	149
CCc1nnc(SCC(=O)Nc2ccccc2)n1CC1CCCO1 (stereo unspecified)	-	0	-	-	-	-
Cc1ccc(CC(=O)Nc2nc3c(s2)CCCC3)cc1	0	0	3.4	0	0	0
CC(=O)C1=C(O)C2(C)c3c(O)c(C)c(O)c(C(C)=O)c3OC2CC1=O (stereo unspecified)	-	0	-	-	-	-
CC(=O)c1c(C)[nH]c(C(=O)COC(=O)c2c(-c3ccccc3)noc2C)c1C	-	0	-	-	-	-
COc1ccc(N/C=C/C(=O)c2ccc(OC)c(OC)c2)cc1	-	0	-	0	-	-
CCN(CC)C(=O)Oc1ccc2c(=O)c(-c3ccccc3)coc2c1	0	0	4.61	0	0	0
Cc1ccc(Nc2nc(N)nc(CSc3nccn3C)n2)cc1	0	0	3.75	0	0	140.3
O=C(Nc1sc2c(c1C(=O)O)CCCCC2)c1ccccc1F	61	0	0	0	0	0
COc1ccc(/C(C)=N/NC(=O)CNC(=O)/C=C\c2ccccc2OC)c(OC)c1	-	0	-	-	-	-
COc1ccc(OCC(=O)N/N=C(\C)c2ccc(-n3ccnc3)cc2)cc1	57	0	0	0	0	-
CC1(CC(=O)N/N=C/c2cc([N+](=O)[O-])c(O)cc2O)OCCO1	0	0	0	0	0	0
CCOC(=O)N1CCN(S(=O)(=O)c2c(C)nc3sccn3c2=O)CC1	-	0	-	-	-	-
O=C(O)CCCNC(=O)Nc1ccccc1	0	0	13	0	0	0
COc1ccc(NC(=S)c2ccc(N(C)C)cc2)cc1	0	0	0	0	0	135
CNC(=S)N/N=C/c1cccc(OCc2ccccc2F)c1	51.5	0	0	0	0	0
O=C(N/N=C/c1ccc(Br)o1)c1ccc2c(c1)OCCO2	73.6	0	0	0	0	0
Cc1nnc(NC(=O)c2nc(S(=O)(=O)Cc3ccccc3)ncc2Cl)s1	-	83	-	-	-	-
CCOC(=O)c1cnc(SCc2ccccc2)nc1N	0	0	8.96	0	0	146.4
CC1(C(=O)Nc2ccc(Cl)c(Cl)c2)CCN1C(=O)Cc1ccc(-c2ccccc2)cc1 (stereo unspecified)	-	0	-	-	-	-
Cc1cccc(CS(=O)(=O)c2ncc(Cl)c(C(=O)NCc3ccccc3)n2)c1	-	0	-	-	-	-
CCC(=O)c1c(OCc2ccccc2)ccc2c(C)cc(=O)oc12	0	-	3.4	0	0	0
SMILES	FLuc inhib CS	C8 TRAIL sens	NF-kB neuron act	PPC-1+TRAIL kill	FLuc stim CS	APP 5'UTR act
N/C(Cc1ccc(Cl)cc1Cl)=N\OC(=O)c1ccccc1	0	0	0	0	0	0
CCN(c1ccccc1)S(=O)(=O)c1ccc(NC(=O)c2nc(S(C)(=O)=O)ncc2Cl)cc1	-	91	-	-	-	-
CN(C)c1ccc(NC(=O)COC(=O)CCC(=O)c2ccc(F)cc2)cc1	51	0	0	0	0	0
CCNC(=S)N/N=C/c1cccc(OCc2c(F)cccc2Cl)c1	0	0	0	0	0	0
NC(=O)N/N=C/c1sc(N2CCCCC2)nc1-c1cccs1	-	0	-	-	-	-
Cc1cc(=O)[nH]c(NN=Cc2cc(Br)ccc2O)n1	-	0	-	-	-	-
Cc1cccc(C)c1NC(=O)c1nc(S(=O)(=O)Cc2ccccc2)ncc1Cl	-	0	-	-	-	-
Cc1cc2c(NCc3ccccc3)ncnc2s1	-	0	-	-	-	-
COc1ccc2cc(C(=O)N/N=C/c3sc4ccccc4c3O)ccc2c1	72	0	0	0	0	0
Cc1noc(C)c1COc1ccc(C(=O)N2CCN(c3ccccc3O)CC2)cc1	-	0	-	-	-	-
N#Cc1c(NC(=O)c2cccnc2)sc2c1CCC2	53.9	0	0	0	0	0
Cc1nc(SCc2ccc(Cl)cc2)ncc1C(=O)O	0	0	6.39	0	0	0
Cc1csc2c(NCCCN3CCOCC3)ncnc12	-	0	-	0	-	-
CCN1CCN(Cc2ccc(NC(=O)c3ccc(C)c(NC(=O)C(=O)c4c[nH]c5ccccc45)c3)cc2C(F)(F)F)CC1	-	89	-	0	-	-
Clc1ccccc1-c1nnc(-c2cccs2)o1	57	0	6	0	0	182
Cc1cc(C(=O)NCCC2=CCCCC2)c(C)o1	0	0	0	0	0	136
CCCOc1ccc(Cc2c(O)nc(SC)[nH]c2=O)cc1	-	0	-	-	-	-
CCOc1cc(C(=O)CCC(=O)OCC(=O)Nc2ccc(F)cc2)ccc1O	-	0	-	-	-	-
C/C(=N\NC(=O)COc1ccc(C(C)(C)C)cc1)c1ccc(-n2ccnc2)cc1	80	59	0	0	0	0
NC1=NC(=O)/C(=C\c2ccsc2)S1	0	0	0	0	0	0
O=c1[nH]c2ccccc2nc1/C=C/c1ccc(Cl)cc1	69.6	73.1	0	0	0	167.4
CCOc1ccc(/C=C/C(=O)Oc2ccc(OC)cc2)cc1	-	0	-	-	-	-
C/C(=C\c1ccccc1)C(=O)Nc1cc(C)on1	0	0	0	0	0	0
O=C(O)C1CCCCN1c1ccccc1[N+](=O)[O-] (stereo unspecified)	-	0	-	-	-	-
CCC(C)(C)C1CCc2[nH]nc(C(=O)NCc3ccc(Cl)cc3)c2C1 (stereo unspecified)	-	0	-	-	-	-
SMILES	FLuc inhib CS	C8 TRAIL sens	NF-kB neuron act	PPC-1+TRAIL kill	FLuc stim CS	APP 5'UTR act
CCCS/C(N)=N/N=C/c1cc(C)ccc1O	0	0	11	0	0	150
CCc1ccc(C(=O)Nc2cc3c(cc2Cl)OCCCO3)cc1	0	0	4.6	0	0	0
Clc1ccc2c(c1)C1OCCC1C(c1ccco1)N2 (stereo unspecified)	54	0	0	0	0	0
O=C(Nc1ccc(Cl)cc1)C1CCCN(c2ncnc3c2nc2n3CCCCC2)C1 (stereo unspecified)	-	0	-	-	-	-
COc1ccc(/C=N/NC(=O)COc2ccccc2-c2ccccc2)cc1	0	0	5.3	0	0	0
O=C(N=C1SC2CS(=O)(=O)CC2N1c1ccccc1C(F)(F)F)C1CCCO1 (stereo unspecified)	-	0	-	-	-	-
CCc1cccc(NC(=O)Cn2c(=O)c3cccn3c3ccccc32)c1	-	0	-	-	-	-
O=C(CCc1ccccc1)N/N=C/c1cc(Br)ccc1O	0	55	0	0	0	0
CN(C)c1ccc(-c2nc3ccccn3c2/N=C/c2ccc(Br)cc2)cc1	94.3	53.0	0	0	0	158.3
CCOC(=O)c1sc(Nc2ccccc2Cl)nc1C	-	0	-	0	-	-
OCC1OC(n2cnc3c(=S)nc[nH]c32)CC1O (stereo unspecified)	-	76	-	-	-	-
Cc1ccc2sc(N(CCCN(C)C)C(=O)CCS(=O)(=O)c3ccccc3)nc2c1C	-	51	-	-	-	-
Cc1ccc2nc(-c3ccccc3)nn2c1	-	76	-	-	-	-
CCN(CC(=O)Nc1c(F)cccc1F)C(=O)c1cc2ccccc2oc1=O	-	0	-	-	-	-
O=C(Nc1ncc(Cc2ccccc2)s1)C1CCCO1 (stereo unspecified)	0	0	4.1	0	0	0
O=C(N/N=C/c1ccc(F)cc1)c1ccc(Br)cc1	0	0	0	0	0	0
COc1ccc(NC(=O)Nc2nc3c(s2)CCCC3)cc1	0	0	4.9	0	0	150
Cc1ccc(-c2csc(NC(=O)CSc3nnc4c(n3)[nH]c3ccccc34)n2)cc1	0	52	0	0	0	0

Screening data deposited in PubChem BioAssay by several laboratories.
